From ChEMBL document CHEMBL3399972, “Structure-activity relationships of a novel pyranopyridine series of Gram-negative bacterial efflux pump inhibitors” (Bioorg Med Chem, 2015)
In brackets after ≈: the same amount, converted by molar mass. Activity calls are given as the source filed them.

Assays:
[1] = tested on: HeLa; test: Cytotoxicity against human HeLa cells; format: cell-based
[2] = tested on: Escherichia coli; test: Inhibition of multidrug resistance efflux pump in wild-type Escherichia coli AB1157 assessed as concentration required to reduce piperacillin MIC by 4-fold by checkerboard assay
[3] = tested on: Escherichia coli; test: Effect on outer membrane permeability in AcrAB-deficient Escherichia coli HN1159 assessed as influx of nitrocefin at 20 uM; format: functional
[4] = Inhibition of mouse liver microsome CYP3A4 at 3 uM after 10 mins by luminescence assay; format: ADME; settings: microsomes
[5] = Aqueous solubility of the compound by nephlometric method; format: physicochemical
Procedure, shortened: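 Maximum solubility in water, measured by nephelometry.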

[6] = tested on: Escherichia coli; test: Antibacterial activity against Escherichia coli at 100 uM; format: functional, organism-based
[7] = tested on: Escherichia coli; test: Inhibition of multidrug resistance efflux pump in Escherichia coli assessed as concentration required to reduce levofloxacin MIC by 4-fold by checkerboard assay
[8] = Metabolic stability in mouse liver microsomes assessed as compound remaining at 25 uM after 60 mins by HPLC analysis in presence of NADPH; format: ADME; settings: read-out: Stability
Procedure, shortened: (§1)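 Human or mouse liver microsomes at 0.5 mg/mL in 100 mM potassium phosphate pH 7.4 with 3 mM MgCl2, test compound 25 µM final, with or without (control) 2 mM NADPH; 37 °C for one hour, then stopped with equal volume acetonitrile containing 0.1% trifluoroacetic acid. Value: peak area with NADPH relative to no-NADPH control, as percent remaining.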

[9] = tested on: Escherichia coli; test: Inhibition of lactose permease in Escherichia coli HN1157 assessed as [3H]TMG accumulation up to 20 uM relative to control
Procedure, shortened: (§2)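 Proton motive force probed in E. coli HN1157 by LacY permease-mediated accumulation of [methyl-3H] thiogalactopyranoside (stock 1 mCi/ml, 7 Ci/mmol), compounds tested at concentrations up to 20 µM.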

[10] = tested on: Escherichia coli; test: Inhibition of lactose permease-dependent [3H]TMG uptake in Escherichia coli HN1157 up to 20 uM; procedure, shortened: as §2
[11] = Metabolic stability in human liver microsomes assessed as compound remaining at 25 uM after 60 mins by HPLC analysis in presence of NADPH; format: ADME; settings: read-out: Stability; procedure, shortened: as §1

## COCCN1CCN(c2nc(SCCc3ccc(OC)cc3)c(C#N)c3c2COC(C)(C)C3)CC1
[1]
  CC50: 34.8 µM
[2]
  INH: 3.1 µM
[3]
  Activity: 94%
[4]
  inhibition (INH): 42%
[5]
  solubility kinetic: ≥ 100 µM
[6]
  Activity: inactive
[7]
  INH: 6.3 µM
[8]
  remaining at 1 h, 25 µM: 17%
[9]
  [3H]TMG accumulation relative to control: 103%
[10]
  inhibition: inactive

## CC(=O)Nc1ccc(CCSc2nc(N3CC(C)OC(C)C3)c3c(c2C#N)CC(C)(C)OC3)cc1 (centres undefined)
[1]
  CC50: 60.5 µM
[2]
  INH: 0.1 µM
[3]
  Activity: 100%
[4]
  inhibition (INH): 61%
[5]
  solubility kinetic: 50 µM (≈ 24.7 µg/mL)
[6]
  Activity: inactive
[7]
  INH: 0.1 µM
[8]
  remaining at 1 h, 25 µM: 0%
[9]
  [3H]TMG accumulation relative to control: 97%
[10]
  inhibition: inactive
[11]
  remaining at 1 h, 25 µM: 37%

## CC1CN(c2nc(SCCc3ccc(NC(=N)N)cc3)c(C#N)c3c2COC(C)(C)C3)CC(C)O1 (centres undefined)
[1]
  CC50: 12 µM
[2]
  INH: 0.8 µM
[4]
  inhibition (INH): 9%
[5]
  solubility kinetic: 100 µM (≈ 49.5 µg/mL)
[6]
  Activity: inactive
[7]
  INH: 0.8 µM
[8]
  remaining at 1 h, 25 µM: 90%
[9]
  [3H]TMG accumulation relative to control: 86%
[10]
  inhibition: inactive
[11]
  remaining at 1 h, 25 µM: 90%

## CC1CN(c2nc(SCCc3cccnc3)c(C#N)c3c2COC(C)(C)C3)CC(C)O1 (centres undefined)
[1]
  CC50: 42.6 µM
[2]
  INH: 3.1 µM
[3]
  Activity: 86%
[4]
  inhibition (INH): 0%
[5]
  solubility kinetic: ≥ 100 µM
[6]
  Activity: inactive
[7]
  INH: 12.5 µM
[8]
  remaining at 1 h, 25 µM: 19%
[10]
  inhibition: inactive
[11]
  remaining at 1 h, 25 µM: 53%

## C=CC(=O)Nc1ccc(CCSc2nc(N3CC(C)OC(C)C3)c3c(c2C#N)CC(C)(C)OC3)cc1 (centres undefined)
[1]
  CC50: 62.4 µM
[2]
  INH: 0.05 µM
[3]
  Activity: 89%
[5]
  solubility kinetic: 25 µM (≈ 12.7 µg/mL)
[6]
  Activity: inactive
[7]
  INH: 0.1 µM
[8]
  remaining at 1 h, 25 µM: 49%
[9]
  [3H]TMG accumulation relative to control: 99%
[10]
  inhibition: inactive
[11]
  remaining at 1 h, 25 µM: 100%

## CC1CN(c2nc(SCCc3ccc(N)cc3)c(C#N)c3c2COC(C)(C)C3)CC(C)O1 (centres undefined)
[1]
  CC50: 52.2 µM
[2]
  INH: 0.8 µM
[3]
  Activity: 102%
[4]
  inhibition (INH): 59%
[5]
  solubility kinetic: 12 µM (≈ 5.43 µg/mL)
[6]
  Activity: inactive
[7]
  INH: 0.8 µM
[8]
  remaining at 1 h, 25 µM: 72%
[9]
  [3H]TMG accumulation relative to control: 100%
[10]
  inhibition: inactive
[11]
  remaining at 1 h, 25 µM: 76%

## CC1CN(c2nc(SCCc3ccc(NC(=O)OC(C)(C)C)cc3)c(C#N)c3c2COC(C)(C)C3)CC(C)O1 (centres undefined)
[1]
  CC50: > 100 µM
[2]
  INH: 0.4 µM
[3]
  Activity: 99%
[4]
  inhibition (INH): 0%
[5]
  solubility kinetic: 100 µM (≈ 55.3 µg/mL)
[6]
  Activity: inactive
[7]
  INH: 0.8 µM
[8]
  remaining at 1 h, 25 µM: 66%
[10]
  inhibition: inactive
[11]
  remaining at 1 h, 25 µM: 59%

## COc1ccc(CCSc2nc(N3CCOCC3)c3c(c2C#N)CC(C)(C)OC3)cc1OC
[1]
  CC50: 69.4 µM
[2]
  INH: 0.8 µM
[4]
  inhibition (INH): 49%
[5]
  solubility kinetic: 25 µM (≈ 11.7 µg/mL)
[6]
  Activity: inactive
[7]
  INH: 1.3 µM
[8]
  remaining at 1 h, 25 µM: 5%
[11]
  remaining at 1 h, 25 µM: 21%

## CC1CN(c2nc(SCCc3ccc(NC(=O)C(F)(F)F)cc3)c(C#N)c3c2COC(C)(C)C3)CC(C)O1 (centres undefined)
[1]
  CC50: 64 µM
[2]
  INH: 1.6 µM
[4]
  inhibition (INH): 66%
[5]
  solubility kinetic: 12.5 µM (≈ 6.86 µg/mL)
[6]
  Activity: inactive
[7]
  INH: 1.6 µM
[8]
  remaining at 1 h, 25 µM: 0%
[11]
  remaining at 1 h, 25 µM: 90%

## CN1CCCN(c2nc(SCCc3ccccc3)c(C#N)c3c2COC(C)(C)C3)CC1
[1]
  CC50: 16.4 µM
[2]
  INH: 25 µM
[6]
  Activity: inactive
[7]
  INH: 12.5 µM

## CC1(C)Cc2c(C#N)c(SCCc3ccccc3)nc(N3CCCOCC3)c2CO1
[1]
  CC50: > 100 µM
[2]
  INH: 1.6 µM
[6]
  Activity: inactive
[7]
  INH: > 100 µM

## CCN(CC)c1nc(SCCc2ccccc2)c(C#N)c2c1COC(C)(C)C2
[1]
  CC50: 38.2 µM
[2]
  INH: 6.3 µM
[6]
  Activity: inactive
[7]
  INH: > 100 µM

## CC1(C)Cc2c(C#N)c(SCc3ccccc3)nc(N3CCOCC3)c2CO1
[2]
  INH: > 100 µM
[6]
  Activity: inactive
[7]
  INH: > 100 µM
[10]
  inhibition: inactive

## COCCN1CCN(c2nc(SCCc3ccccn3)c(C#N)c3c2COC(C)(C)C3)CC1
[1]
  CC50: > 100 µM
[2]
  INH: 3.1 µM
[4]
  inhibition (INH): 14%
[5]
  solubility kinetic: ≥ 100 µM
[6]
  Activity: inactive
[7]
  INH: 12.5 µM
[8]
  remaining at 1 h, 25 µM: 3%
[11]
  remaining at 1 h, 25 µM: 0%

## CC1CN(c2nc(SCCc3cccc(F)c3)c(C#N)c3c2COC(C)(C)C3)CC(C)O1 (centres undefined)
[1]
  CC50: > 100 µM
[2]
  INH: 1.6 µM
[3]
  Activity: 99%
[6]
  Activity: inactive
[7]
  INH: 1.6 µM
[9]
  [3H]TMG accumulation relative to control: 103%
[10]
  inhibition: inactive

## COCCN1CCN(c2nc(SCCc3ccccc3)c(C#N)c3c2COC(C)(C)C3)CC1
[1]
  CC50: 34.2 µM
[2]
  INH: 0.4 µM
[4]
  inhibition (INH): 18%
[5]
  solubility kinetic: 50 µM (≈ 23.3 µg/mL)
[6]
  Activity: inactive
[7]
  INH: 6.3 µM
[8]
  remaining at 1 h, 25 µM: 0%
[11]
  remaining at 1 h, 25 µM: 0%

## COc1ccc(CCSc2nc(N3CCOCC3)c3c(c2C#N)CC(C)(C)OC3)cc1
[1]
  CC50: > 100 µM
[2]
  INH: 3.1 µM
[6]
  Activity: inactive
[7]
  INH: 6.3 µM

## COCCN1CCN(c2nc(SCCc3cccc(Br)c3)c(C#N)c3c2COC(C)(C)C3)CC1
[1]
  CC50: 75.1 µM
[2]
  INH: 2.8 µM
[6]
  Activity: inactive
[7]
  INH: 12.5 µM

## CN1CCN(c2nc(SCCc3ccccc3)c(C#N)c3c2COC(C)(C)C3)CC1
[1]
  CC50: 14.4 µM
[2]
  INH: 6.3 µM
[6]
  Activity: inactive
[7]
  INH: 6.3 µM

## CN(C)c1nc(SCCc2ccccc2)c(C#N)c2c1COC(C)(C)C2
[1]
  CC50: 57.4 µM
[2]
  INH: 9.4 µM
[6]
  Activity: inactive
[7]
  INH: > 100 µM

## CC1(C)Cc2c(C#N)c(SCCc3cccc(Cl)c3)nc(N3CCOCC3)c2CO1
[1]
  CC50: > 100 µM
[2]
  INH: 3.1 µM
[6]
  Activity: inactive
[7]
  INH: 3.1 µM

## CC1CN(c2nc(SCCc3ccc(NS(C)(=O)=O)cc3)c(C#N)c3c2COC(C)(C)C3)CC(C)O1 (centres undefined)
[1]
  CC50: 67 µM
[2]
  INH: 6.3 µM
[6]
  Activity: inactive
[7]
  INH: 6.3 µM

## CC1(C)Cc2c(C#N)c(SCCc3ccc(F)cc3)nc(N3CCOCC3)c2CO1
[1]
  CC50: 59 µM
[2]
  INH: 3.1 µM
[6]
  Activity: inactive
[7]
  INH: 6.3 µM

## CC1(C)Cc2c(C#N)c(SCCc3ccccc3)nc(N3CCCNCC3)c2CO1
[1]
  CC50: 20.3 µM
[2]
  INH: 12.5 µM
[6]
  Activity: inactive
[7]
  INH: 12.5 µM
